From PubChem
Most compounds without a hit are left out; they make up all but 6.1% or so of the library.
WT yeast gro inh: growth inhibition of WT yeast, mitochondrial fusion screen. mitochondrial fusion phenotypic screen, WT strain. inhibition, % at 10 µM. 190,000 compounds, 2.1% hits. AID 1362; in the data active means inhibition above about 58%; tested in S. cerevisiae
RAM network inh: yeast RAM network inhibition; inhibition, % at 50 µM; 190,000 compounds, 1.8% hits; S. cerevisiae dse1pr::URA3 reporter, 5-FOA growth OD615, 2 d; analog-sensitive cbk1-as2 kinase mutant strain;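 active means inhibition above a set limit, 3 SD over mean compound inhibition, cut at about 8.4% in these data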;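 further: inhibition rescues growth on 5-FOA so higher OD means more RAM inhibition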
BB579 growth dn: chemicals that inhibit yeast BB579 growth in restrictive medium (lifespan-shortening candidates); inhibition, % at 10 µM; S. cerevisiae BB579 growth, OD615, 48 h; 140,000 compounds, 0.51% hits;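 active means inhibition above a set limit, 3 SD over the mean compound inhibition, cut at about 44% in these data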
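Test system: Saccharomyces cerevisiae DeaD strain BB579, replicative lifespan model yeast | Buffer or medium: Restrictive CSMM-D medium | Doses: One dose, 10 µM compound with 0.25% DMSO | Incubation: 48 h exposure, 30 °C | Detection: Culture absorbance at 615 nm | Control set: Amphotericin B at 10 µg/mL as positive control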
Yeast lifespan up: yeast lifespan extension. inhibition of the nicotinamide effect, % at 10 µM. S. cerevisiae growth with nicotinamide, OD615; deaD strain in restrictive glucose medium. 130,000 compounds, 0.68% hits;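 active means inhibition above a set limit, placed 3 SD over the median of all compounds, cut at about 26% in these data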
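Test system – modified budding yeast, DeaD strain · Compound – single dose 10 µM compound, 0.25% DMSO · Times – culture preincubation 4 h, compound exposure 48 h, both 30 °C · Detection – optical density (absorbance) at 615 nm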
DAT uptake mod: human DAT dopamine uptake with cocaine, either direction; B-score at 10 µM; 110,000 compounds, 1.3% hits; LLC-PK1 hDAT cells, [14C]-dopamine uptake with cocaine IC80; actives deviate in either direction;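 active means Z score or B-score, a plate-position-corrected score, falls beyond the plate's 99.7% confidence bounds, in either direction; inactive means both scores lie inside the 99.7% bounds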
Target sequence (Q01959 whole entry, looked up): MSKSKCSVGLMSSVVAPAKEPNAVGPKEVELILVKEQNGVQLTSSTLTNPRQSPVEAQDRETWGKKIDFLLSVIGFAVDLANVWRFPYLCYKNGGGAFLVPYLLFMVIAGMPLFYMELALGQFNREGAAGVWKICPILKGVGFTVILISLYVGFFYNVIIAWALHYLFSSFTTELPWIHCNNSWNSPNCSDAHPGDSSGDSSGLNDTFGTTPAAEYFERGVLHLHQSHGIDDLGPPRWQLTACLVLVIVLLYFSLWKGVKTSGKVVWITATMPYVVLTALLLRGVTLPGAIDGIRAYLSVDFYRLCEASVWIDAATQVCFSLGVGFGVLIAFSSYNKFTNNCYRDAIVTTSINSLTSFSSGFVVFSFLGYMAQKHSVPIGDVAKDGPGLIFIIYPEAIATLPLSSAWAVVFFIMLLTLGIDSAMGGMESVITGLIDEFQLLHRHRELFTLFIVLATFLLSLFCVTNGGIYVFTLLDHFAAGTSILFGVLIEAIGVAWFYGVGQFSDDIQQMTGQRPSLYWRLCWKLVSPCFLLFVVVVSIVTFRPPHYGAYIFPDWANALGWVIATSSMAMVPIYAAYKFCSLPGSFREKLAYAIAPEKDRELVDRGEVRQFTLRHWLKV
Measles CPE: protection of cells from measles virus; Measles virus-infected cells, CPE protection, absorbance; protection (pct of control), % at 4 µM; 140,000 compounds, 1.5% hits; in the data active means protection mostly above about 24%, no sharp cut-off; inactive means mostly below about 26%
Of the large screens only hits and unclear results are named; the others gave an inactive call.

COc1ccc(OC)c(NC(=O)CS(=O)(=O)c2ccccc2)c1	none
COc1cc2c(cc1NC(=O)Nc1ccc(C)cc1)oc1ccccc12	WT yeast gro inh 96.1
CN(CC(=O)Nc1ccccc1-c1ccccc1)Cc1ccccc1Cl	WT yeast gro inh 70.3 (no result: BB579 growth dn, Yeast lifespan up, DAT uptake mod, Measles CPE)
O=C(CN(Cc1ccco1)S(=O)(=O)c1cccs1)Nc1ccccc1C(F)(F)F	none
COc1ccc(-n2c(SCc3ccccn3)nc3c(c2=O)SCC3)cc1OC	none (no result: BB579 growth dn, Yeast lifespan up, DAT uptake mod, Measles CPE)
CCCNC(=O)C1(CC2CC(c3ccccc3)=NO2)CCN(C(=O)CCCCCBr)CC1 (stereo not given)	none (no result: WT yeast gro inh, RAM network inh, BB579 growth dn, Yeast lifespan up, Measles CPE)
O=S(=O)(NCCSCc1c(Cl)cccc1Cl)c1ccc2c(c1)OCCO2	RAM network inh 8.8
Cc1ccc(CSc2nnc(CNc3ccc(F)cc3)o2)cc1	none (no result: BB579 growth dn, Yeast lifespan up, DAT uptake mod, Measles CPE)
CCOC(=O)C1Cc2cc3c(cc2C1=O)CC(C(=O)OCC)C3=O (stereo not given)	Yeast lifespan up 50.8
CCOc1ccc(C(c2c(NC(=O)c3ccccc3)sc(C)c2C)N2CCN(C)CC2)cc1 (stereo not given)	WT yeast gro inh 77.9 (no result: DAT uptake mod)
COc1ccc(CNC(=S)NCc2ccc(OC)cc2)cc1	none (no result: BB579 growth dn, Yeast lifespan up, DAT uptake mod, Measles CPE)
COc1ccc(CNC(=S)NC(C)CCc2ccccc2)cc1 (stereo not given)	WT yeast gro inh 71.2 (no result: BB579 growth dn, Yeast lifespan up, DAT uptake mod, Measles CPE)
COCCCn1c(SCC(=O)N2CCc3ccccc32)nnc1-c1ccco1	RAM network inh 8.6 (no result: Yeast lifespan up)
COc1cc(OC)nc(NC(=O)CS(=O)(=O)c2ccccc2)n1	BB579 growth dn 56 (no result: Yeast lifespan up)
CCOC(=O)c1ccc(N=c2sc(C(=O)OC)cc(=O)n2Cc2ccco2)cc1	RAM network inh 8.6
CN(c1ccccc1)c1nc(N2CCCC2)nc(-n2ccnc2)n1	none
COc1cccc(/C=C/C(=O)OCC(=O)NCCc2ccccc2)c1	none (no result: BB579 growth dn, Yeast lifespan up, DAT uptake mod, Measles CPE)
COc1ccc(N=C2S/C(=C\c3cccs3)C(=O)N2CC(C)C)cc1	none
COc1ccc(C(=O)Nc2cc([N+](=O)[O-])ccc2N2CCCC2)cc1	RAM network inh 8.5 (no result: BB579 growth dn, Yeast lifespan up, DAT uptake mod, Measles CPE)
Cc1ccc(CNC(=O)C2CCN(S(=O)(=O)c3cnc[nH]3)CC2)cc1	none
CCCc1oc(C(=O)O)cc1CN1CCCC1	none
CN1CCN(c2ccc(S(=O)(=O)N3CCCCC3)cc2NC(=O)c2ccc3ccccc3c2)CC1	none (no result: DAT uptake mod)
CN(C)c1nc(NC(C)(C)C)nc(SCC(=O)Nc2ccccc2)n1	none (no result: BB579 growth dn, Yeast lifespan up, DAT uptake mod, Measles CPE)
CC(=O)c1c(C)oc2ccc(N(C(=O)C3CCCCC3)S(=O)(=O)c3cc([N+](=O)[O-])ccc3C)cc12	RAM network inh 9.7 (no result: DAT uptake mod)
CC(=O)N/N=C(\C)CC(=O)NC(C)(C)C	none (no result: BB579 growth dn, Yeast lifespan up, DAT uptake mod, Measles CPE)
CCCCNC(=O)C1CCN(S(=O)(=O)c2cnc[nH]2)CC1	WT yeast gro inh 70.9
CCOC(=O)c1c(-c2cccs2)csc1NC(=O)CSc1ncn[nH]1	RAM network inh 9.4
Cc1ccc(Cl)cc1N1CCN(Cc2nnnn2C2CCCCC2)CC1	WT yeast gro inh 73.5
CCCCC(O)(CCN1CCOCC1)c1ccc(Cl)cc1 (stereo not given)	none
O=[N+]([O-])c1cccc(-c2nc(NCc3ccccc3)c3ccccc3n2)c1	RAM network inh 8.7 (no result: DAT uptake mod)
CCc1ccc(OCC(=O)O/N=C(\N)Cc2ccc([N+](=O)[O-])cc2)cc1	none (no result: DAT uptake mod)
Cc1c(NC(=O)c2ccc(S(=O)(=O)N(C)c3ccccc3)cc2)c(=O)n(-c2ccccc2)n1C	none (no result: BB579 growth dn, Yeast lifespan up, DAT uptake mod, Measles CPE)
CC1=C(C(=O)Nc2ccccc2)C(c2ccncc2)C(C#N)=C(SCC(=O)NC2CC2)N1 (stereo not given)	Measles CPE 34
Cc1nc2ccc(C(=O)NCc3ccc4c(c3)OCO4)cc2s1	WT yeast gro inh 64 (no result: BB579 growth dn, Yeast lifespan up, DAT uptake mod, Measles CPE)
O=C(/C=C/c1ccc(Cl)cc1)NCCN1CCOCC1	DAT uptake mod -7.83
Fc1ccc(NC(=S)Nc2cc(-c3ccccc3)[nH]n2)cc1Cl	none (no result: BB579 growth dn, Yeast lifespan up, DAT uptake mod, Measles CPE)
Nc1cc2nc[nH]c2cc1N	none (no result: BB579 growth dn, Yeast lifespan up, DAT uptake mod, Measles CPE)
CSc1ccccc1NS(=O)(=O)c1ccc2c(c1)OCCO2	none
CC1(C)C(=O)OC(c2cccn2-c2cccc([N+](=O)[O-])c2)C2(CCCCC2)C1=O (stereo not given)	WT yeast gro inh 78 (no result: DAT uptake mod)
CCN(CC)c1ccc(/C=N/Nc2nc3ccccc3[nH]2)cc1	WT yeast gro inh 79 (no result: DAT uptake mod)
CSc1ncc(Cl)c(C(=O)Nc2cccc(C)c2)n1	none (no result: DAT uptake mod)
CN(C)C(=O)C[n+]1cccc(/C=N/O)c1	none (no result: DAT uptake mod)
COc1ccc(S(=O)(=O)NCCSCc2ccccc2C)cc1Br	RAM network inh 9.9
CCC1(CC)C(=O)C2=C3C1[C@H](C(=O)OC)CC(C(=O)OC)C[C@H]3n1c(=O)n(-c3ccccc3)c(=O)n1[C@H]2C (stereo not given in full)	none (no result: WT yeast gro inh, RAM network inh, BB579 growth dn, Yeast lifespan up, Measles CPE)
CCCCCN=C(N)N/N=C/c1c[nH]c2ccc(OC)cc12	DAT uptake mod 3.7 (no result: WT yeast gro inh, RAM network inh, BB579 growth dn, Yeast lifespan up, Measles CPE)
O=C(NC(=S)NCCc1ccccc1)C1CCCCC1	none (no result: DAT uptake mod)
CC(C)COc1ccc(CNC(=S)NCc2ccccc2)cc1	WT yeast gro inh 69.3
O=C(COC(=O)c1ccccc1Nc1ccc(SC(F)F)cc1)NCc1ccco1	none
CC(C)SCc1cc(N2CCCC2)nc(-c2ccccc2)n1	WT yeast gro inh 58.2 (no result: BB579 growth dn, Yeast lifespan up, DAT uptake mod, Measles CPE)
N=C(SC1CC(=O)N(c2ccc(F)cc2)C1=O)N1N=C(c2ccccc2)CC1c1ccccc1 (stereo not given)	none (no result: BB579 growth dn, Yeast lifespan up, DAT uptake mod, Measles CPE)
O=C(CSc1nnnn1-c1cccc2ccccc12)NC(C(=O)O)(c1ccccc1)c1ccccc1	RAM network inh 8.8 (no result: BB579 growth dn, Yeast lifespan up, DAT uptake mod, Measles CPE)
COc1ccc(/C=C(/NC(=O)c2cccc([N+](=O)[O-])c2)C(=O)O)cc1	none (no result: BB579 growth dn, Yeast lifespan up, DAT uptake mod, Measles CPE)
O=C1CC(c2ccc(F)cc2)c2cc3c(cc2N1)CCC3 (stereo not given)	none (no result: DAT uptake mod)
Cc1cc(NC(=O)c2cc(-c3cccs3)nc3ccccc23)no1	none
COc1cc(OC)cc(-c2nc3ccccc3c(=O)n2OC(=O)c2ccc(Br)cc2)c1	Yeast lifespan up 71 (no result: DAT uptake mod)
Nn1c(SC/C=C/c2ccccc2)nnc1-c1cccnc1	Measles CPE 25.7
